# Calls of active or inactive are those of the source. The calls are words filed in the database; no cut-off is given here.
# How the values were obtained:
# MIA PaCa-2 = assay: Antiproliferative activity against human MIA PaCa-2 cells assessed as cell viability measured after 72 hrs by MTT assay; type: functional, cell-based; details: MIA PaCa-2, 72 h
# Outline: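 MIA PaCa-2 pancreatic cancer cells; EC50 values determined in triplicate.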
# [1] = Metabolic stability in mouse liver microsomes assessed as half life at 1 uM by LC-MS/MS analysis; type: ADME, Microsome
# mTORC1 (Homo sapiens) [2] = molecular target: T1, mTORC1 (Homo sapiens) (UniProt P42345+Q8N122+Q9BVC4); assay: Inhibition of mTORC1 in human ARPE19 cells at 10 to 50 uM measured after 4 hrs by Western blot analysis related to control; type: cell-based; details: ARPE-19, dose 10-50 µM
# Outline: (§1)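 ARPE-19 cells treated 4 h without starvation with increasing concentrations or DMSO. Basal mTORC1 activity measured by Western blot as phosphorylated P70/total P70, with DMSO set to 100%.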
# ARPE-19 [3] = assay: Induction of autophagy in human ARPE-19 cells assessed as appearance of abnormal punctae at 25 uM measured after 1 hr under starvation/refeed condition by immunofluorescence analysis; type: functional, cell-based
# Outline: (§2)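 ARPE-19 cells starved 4 h in EBSS, then refed 1 h in complete medium containing 25 μM compound or DMSO. LC3 punctae imaged by immunofluorescence, with CD63 co-stain.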
# [4] = Cytotoxicity against human ARPE-19 cells assessed as cell viability measured after 72 hrs by MTT assay; type: toxicity, cell-based
# ARPE-19 [5] = assay: Induction of autophagy in human ARPE-19 cells assessed as decrease in LC3-2/actin ratio at 10 uM pretreated for 30 mins with cells followed by incubation for 4 hrs under starvation condition by Western blot analysis; type: functional, cell-based; details: time 4.5 hrs
# Outline: (§3)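 ARPE-19 cells pretreated 30 min at 10 μM (or DMSO). Then 4 h with compound in EBSS starvation medium, or in EBSS with 100 nM bafilomycin. LC3-II/actin quantified by Western blot as fold of DMSO control, n = 3.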
# [6] = Metabolic stability in mouse plasma assessed as parent compound remaining measured after 24 hrs by LC-MS/MS analysis; type: ADME, cell-free; details: read-out: Stability
# [7] = Metabolic stability in mouse plasma assessed as parent compound remaining measured after 6 hrs by LC-MS/MS analysis; type: ADME, cell-free; details: read-out: Stability
# [8] = Thermodynamic aqueous solubility of the compound at pH 7.4 measured after 48 hrs by UV-spectrometry method; type: physicochemical; details: read-out: Therm_solubility
# ARPE-19 [9] = assay: Induction of autophagy in human ARPE-19 cells assessed as LC3 enlarged structures at 25 uM pretreated for 30 mins with cells followed by incubation for 4 hrs under starvation condition by immunofluorescence analysis; type: functional, cell-based; details: time 4.5 hrs
# Outline: (§4)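 ARPE-19 cells starved 4 h in EBSS with 25 μM compound or DMSO. LC3-labeled structures imaged by immunofluorescence, with CD63 as late endosomal/lysosomal marker.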
# ARPE-19 [10] = assay: Induction of autophagy in human ARPE-19 cells assessed as decrease in LC3-2/actin ratio at 10 uM pretreated for 30 mins with cells followed by incubation for 4 hrs under starvation condition in presence of bafilomycin by Western blot analysis; type: functional, cell-based; details: time 4.5 hrs; outline: as §3
# ARPE-19 [11] = assay: Reduction in autophagic flux in human ARPE-19 cells at 25 uM incubated for 4 hrs in complete medium in presence of bafilomycin; type: functional, cell-based
# Outline: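 ARPE-19 cells in full medium with 100 nM bafilomycin plus compound or DMSO. Autophagic flux read as LC3-II by Western blot.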
# mTORC1 (Homo sapiens) [12] = molecular target: T1, mTORC1 (Homo sapiens); assay: Inhibition of mTORC1 reactivation in human ARPE-19 cells assessed as reduction of P70 phosphorylation at 10 uM preincubated for 4 hrs under starvation/refeed condition measured after 1 hr in complete medium by Western blot analysis; type: cell-based; details: time 5.0 hrs
# Outline: (§5)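 ARPE-19 cells starved 4 h in EBSS, then refed 1 h in complete medium with 10 μM compound or DMSO. mTORC1 reactivation read by Western blot as phosphorylation of P70 and 4EBP1.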
# mTORC1 (Homo sapiens) [13] = molecular target: T1, mTORC1 (Homo sapiens); assay: Inhibition of mTORC1 in human ARPE19 cells assessed as decrease in P70/total P70 phosphorylation level at 10 uM measured after 4 hrs by Western blot analysis; type: cell-based; details: ARPE-19; outline: as §1
# ARPE-19 [14] = assay: Induction of autophagy in human ARPE-19 cells assessed as increase in LC3-labeled punctae at 25 uM measured after 4 hrs by immunofluorescence analysis relative to control; type: functional, cell-based
# Outline: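 ARPE-19 cells treated 4 h at 25 μM in complete medium without starvation, or with DMSO. LC3 punctae detected by immunofluorescence, with CD63 as late endosomal/lysosomal marker.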
# [15] = Metabolic stability in human plasma assessed as parent compound remaining measured after 6 hrs by LC-MS/MS analysis; type: ADME, cell-free; details: read-out: Stability
# mTORC1 (Homo sapiens) [16] = molecular target: T1, mTORC1 (Homo sapiens); assay: Inhibition of mTORC1 reactivation in human ARPE-19 cells assessed as reduction of 4E-BP1 phosphorylation at 10 uM preincubated for 4 hrs under starvation/refeed condition measured after 1 hr in complete medium by Western blot analysis; type: cell-based; details: time 5.0 hrs; outline: as §5
# mTORC1 (Homo sapiens) [17] = molecular target: T1, mTORC1 (Homo sapiens); assay: Inhibition of mTORC1 reactivation in human ARPE-19 cells at 25 to 50 uM preincubated for 4 hrs under starvation/refeed condition measured after 1 hr in complete medium by Western blot analysis; type: cell-based; details: dose 25-50 µM, time 5.0 hrs
# ARPE-19 [18] = assay: Induction of autophagy in human ARPE-19 cells assessed as LC3 accumulation at 25 to 50 uM measured after 4 hrs under refeed condition by immunofluorescence analysis; type: functional, cell-based; details: dose 25-50 µM
# ARPE-19 [19] = assay: Induction of autophagy in human ARPE-19 cells assessed as appearance of LC3 non-uniformed shapes at 25 uM pretreated for 30 mins with cells followed by incubation for 4 hrs under starvation condition by immunofluorescence analysis; type: functional, cell-based; details: time 4.5 hrs; outline: as §4
# ARPE-19 [20] = assay: Inhibition of autophagy in human ARPE-19 cells assessed as fold decrease in LC3 turnover at 10 uM pretreated for 30 mins with cells followed by incubation for 4 hrs under starvation condition by Western blot analysis; details: time 4.5 hrs
# [21] = Metabolic stability in human plasma assessed as parent compound remaining measured after 24 hrs by LC-MS/MS analysis; type: ADME, cell-free; details: read-out: Stability
# mTORC1 (Homo sapiens) [22] = molecular target: T1, mTORC1 (Homo sapiens); assay: Inhibition of mTORC1 in human ARPE19 cells measured after 4 hrs by Western blot analysis; type: cell-based; details: ARPE-19, dose 10-50 µM; outline: as §1
# ARPE-19 [23] = assay: Induction of autophagy in human ARPE-19 cells assessed as LC3 level at 25 uM measured after 4 hrs under starvation/refeed condition by immunofluorescence analysis; type: functional, cell-based; outline: as §2
# ARPE-19 [24] = assay: Induction of autophagy in human ARPE-19 cells assessed as fold increase in LC3 turnover at 25 uM measured after 4 hrs by Western blot analysis; type: functional
# Outline: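 ARPE-19 human retinal pigment epithelial cells exposed 4 h to compound or DMSO in complete medium without starvation. LC3 conversion read by Western blot as LC3-II/actin ratio and expressed as fold increase over DMSO control, n = 3.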
# ARPE-19 [25] = assay: Induction of autophagy in human ARPE-19 cells assessed as increase in LC3-2 conversion at 10 uM measured after 4 hrs by Western blot analysis; type: functional, cell-based
# Outline: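 ARPE-19 cells treated 4 h in complete medium without starvation with increasing concentrations (10, 25, 50 μM) or DMSO. LC3 detected by Western blot; LC3-II/actin ratio expressed as fold increase over DMSO control, n = 3.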
# T1 sequence (Q8N122 whole entry, looked up, other chains not shown): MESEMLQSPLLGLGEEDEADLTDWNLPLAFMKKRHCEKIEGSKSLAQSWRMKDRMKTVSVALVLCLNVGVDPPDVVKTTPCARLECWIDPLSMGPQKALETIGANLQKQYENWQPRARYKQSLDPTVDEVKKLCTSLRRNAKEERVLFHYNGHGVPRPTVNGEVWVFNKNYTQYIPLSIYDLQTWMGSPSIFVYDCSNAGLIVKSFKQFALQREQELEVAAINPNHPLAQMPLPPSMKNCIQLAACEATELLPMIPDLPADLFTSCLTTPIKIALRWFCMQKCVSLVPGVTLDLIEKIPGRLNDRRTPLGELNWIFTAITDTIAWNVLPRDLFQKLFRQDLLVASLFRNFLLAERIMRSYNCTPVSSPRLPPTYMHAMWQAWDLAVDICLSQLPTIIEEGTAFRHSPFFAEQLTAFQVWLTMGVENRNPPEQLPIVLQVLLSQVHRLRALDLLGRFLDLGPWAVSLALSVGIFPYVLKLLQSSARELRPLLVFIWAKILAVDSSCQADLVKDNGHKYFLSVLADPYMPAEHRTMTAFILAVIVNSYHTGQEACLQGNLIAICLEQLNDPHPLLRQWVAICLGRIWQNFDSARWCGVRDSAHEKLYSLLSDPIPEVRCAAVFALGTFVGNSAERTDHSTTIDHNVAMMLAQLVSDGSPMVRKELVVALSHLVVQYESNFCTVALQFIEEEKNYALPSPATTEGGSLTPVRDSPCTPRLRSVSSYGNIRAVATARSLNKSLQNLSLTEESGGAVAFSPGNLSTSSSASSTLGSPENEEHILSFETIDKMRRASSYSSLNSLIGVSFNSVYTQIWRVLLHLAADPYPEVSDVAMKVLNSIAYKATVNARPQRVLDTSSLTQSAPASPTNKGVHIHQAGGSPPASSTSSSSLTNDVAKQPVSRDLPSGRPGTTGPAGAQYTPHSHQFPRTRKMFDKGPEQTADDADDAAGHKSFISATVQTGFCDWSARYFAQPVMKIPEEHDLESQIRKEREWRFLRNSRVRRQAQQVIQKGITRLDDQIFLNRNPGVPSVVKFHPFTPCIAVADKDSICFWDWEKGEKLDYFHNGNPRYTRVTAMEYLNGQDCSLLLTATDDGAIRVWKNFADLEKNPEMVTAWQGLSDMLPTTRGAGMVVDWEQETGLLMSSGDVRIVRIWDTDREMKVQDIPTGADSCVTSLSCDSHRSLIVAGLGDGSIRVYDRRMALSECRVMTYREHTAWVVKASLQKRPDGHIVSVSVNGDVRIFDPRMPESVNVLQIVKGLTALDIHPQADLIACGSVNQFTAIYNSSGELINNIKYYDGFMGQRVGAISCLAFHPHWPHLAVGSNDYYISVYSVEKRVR
# T1 sequence (Q9BVC4 whole entry, looked up, other chains not shown): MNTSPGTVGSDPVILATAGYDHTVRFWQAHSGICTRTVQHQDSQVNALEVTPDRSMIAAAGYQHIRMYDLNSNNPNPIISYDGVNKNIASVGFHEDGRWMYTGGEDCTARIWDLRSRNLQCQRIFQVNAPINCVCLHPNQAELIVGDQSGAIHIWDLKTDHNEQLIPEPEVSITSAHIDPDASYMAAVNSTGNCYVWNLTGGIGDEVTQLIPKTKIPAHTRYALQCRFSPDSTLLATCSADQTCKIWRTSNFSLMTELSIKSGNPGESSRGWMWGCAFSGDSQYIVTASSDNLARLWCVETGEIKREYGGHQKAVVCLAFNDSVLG
smiles,measurement,setting,value
CNC(=O)c1cccc(Cn2nc(C)c(NC(=O)c3ccc(COc4cccc(C)c4)cc3)c2C)c1,EC50,MIA PaCa-2,6.2 µM
CNC(=O)c1cccc(Cn2nc(C)c(NC(=O)c3ccc(COc4cccc(OC)c4)cc3)c2C)c1,EC50,MIA PaCa-2,6.2 µM
Cc1nn(Cc2cccc(C(=O)NC(C)C)c2)c(C)c1NC(=O)c1ccc(COc2ccccc2)cc1,EC50,MIA PaCa-2,8.9 µM
Cc1nn(Cc2ccccc2)c(C)c1NC(=O)c1ccc(COc2ccccc2)cc1,EC50,MIA PaCa-2,10 µM
Cc1nn(Cc2cccc(C(=O)N(C)C)c2)c(C)c1NC(=O)c1ccc(COc2ccccc2)cc1,EC50,MIA PaCa-2,6.4 µM
CNC(=O)c1cccc(Cn2nc(C)c(NC(=O)c3ccc(COc4ccccc4Cl)cc3)c2C)c1,EC50,MIA PaCa-2,6.3 µM
CNC(=O)c1cccc(Cn2nc(C)c(NC(=O)c3ccc(COc4ccc(C)cc4)cc3)c2C)c1,EC50,MIA PaCa-2,2.6 µM
CNC(=O)c1cccc(Cn2nc(C)c(NC(=O)c3ccc(COc4ccccc4C)cc3)c2C)c1,EC50,MIA PaCa-2,2.1 µM
Cc1nn(Cc2ccc(C(N)=O)cc2)c(C)c1NC(=O)c1ccc(COc2ccccc2)cc1,EC50,MIA PaCa-2,> 100 µM
CNC(=O)c1cccc(Cn2nc(C)c(NC(=O)c3ccc(COc4ccccc4)cc3)c2C)c1,EC50,MIA PaCa-2,6.2 µM
Nc1ccn([C@@H]2O[C@H](CO)[C@@H](O)C2(F)F)c(=O)n1 [GEMCITABINE],EC50,MIA PaCa-2,0.0015 µM
CNC(=O)c1cccc(Cn2nc(C)c(NC(=O)c3ccc(COc4cccc(Cl)c4)cc3)c2C)c1,EC50,MIA PaCa-2,5.9 µM
Cc1nn(Cc2ccccc2C(N)=O)c(C)c1NC(=O)c1ccc(COc2ccccc2)cc1,EC50,MIA PaCa-2,42 µM
CNC(=O)c1cccc(Cn2nc(C)c(NC(=O)c3ccc(COc4cccc(C(F)(F)F)c4)cc3)c2C)c1,EC50,MIA PaCa-2,2.3 µM
Cc1nn(Cc2cccc(C(=O)Nc3ccccc3)c2)c(C)c1NC(=O)c1ccc(COc2ccccc2)cc1,EC50,MIA PaCa-2,6.4 µM
CCNC(=O)c1cccc(Cn2nc(C)c(NC(=O)c3ccc(COc4ccccc4)cc3)c2C)c1,EC50,MIA PaCa-2,11 µM
C#Cc1cccc(Nc2ncnc3cc(OCCOC)c(OCCOC)cc23)c1 [ERLOTINIB],EC50,MIA PaCa-2,27 µM
Cn1cnc(N)c2ncnc1-2 [3-METHYLADENINE],EC50,MIA PaCa-2,> 100 µM
CNC(=O)c1cccc(Cn2nc(C)c(NC(=O)c3ccc(COC4CCCCC4)cc3)c2C)c1,EC50,MIA PaCa-2,14 µM
CNC(=O)c1cccc(Cn2nc(C)c(NC(=O)c3ccc(COc4ccc(C(F)(F)F)cc4)cc3)c2C)c1,half-life at 1 µM,[1],1 h
same,inhibition,mTORC1 (Homo sapiens) [2],46%
same,Activity,ARPE-19 [3],Active
same,EC50 at 72 h,[4],47.9 µM
same,Activity,ARPE-19 [5],Active
same,remaining at 24 h,[6],77%
same,remaining at 6 h,[7],91%
same,solubility thermodynamic at 48 h,[8],67.3 µM
same,EC50,MIA PaCa-2,0.8 µM
same,Activity,ARPE-19 [9],Active
same,Activity,ARPE-19 [10],inactive
same,Activity,ARPE-19 [11],inactive
same,Activity,mTORC1 (Homo sapiens) [12],inactive
same,inhibition,mTORC1 (Homo sapiens) [13],Active
same,Activity,ARPE-19 [14],Active
same,remaining at 6 h,[15],99%
same,Activity,mTORC1 (Homo sapiens) [16],inactive
same,inhibition,mTORC1 (Homo sapiens) [17],Active
same,Activity,ARPE-19 [18],Active
same,Activity,ARPE-19 [19],Active
same,fold change (FC),ARPE-19 [20],1.2
same,remaining at 24 h,[21],100%
same,inhibition,mTORC1 (Homo sapiens) [22],Dose-Dependent Effect
same,Activity,ARPE-19 [23],Active
same,fold change (FC),ARPE-19 [24],2.7
same,Activity,ARPE-19 [25],Active
CNC(=O)c1cccc(Cn2nc(C)c(NC(=O)c3ccc(COc4ccccc4C(F)(F)F)cc3)c2C)c1,EC50,MIA PaCa-2,10 µM
Fc1ccc(CNc2ncnc3ccc(F)cc23)cc1,EC50,MIA PaCa-2,20 µM
CCN(CC)CCCC(C)Nc1ccnc2cc(Cl)ccc12 (configuration not stated) [CHLOROQUINE],EC50,MIA PaCa-2,14 µM
CNC(=O)c1cccc(Cn2nc(C)c(NC(=O)c3ccc(COc4ccc(Cl)cc4)cc3)c2C)c1,EC50,MIA PaCa-2,4.2 µM
Cc1nn(Cc2cccc(C(N)=O)c2)c(C)c1NC(=O)c1ccc(COc2ccccc2)cc1,EC50,MIA PaCa-2,9.2 µM
CNC(=O)c1cccc(Cn2nc(C)c(NC(=O)c3ccc(COc4ccc(OC)cc4)cc3)c2C)c1,EC50,MIA PaCa-2,8 µM
CNC(=O)c1cccc(Cn2nc(C)c(NC(=O)c3ccc(COc4ccccc4OC)cc3)c2C)c1,EC50,MIA PaCa-2,8.5 µM

# Reference: ChEMBL document CHEMBL5260797, “N-(1-Benzyl-3,5-dimethyl-1H-pyrazol-4-yl)benzamides: Antiproliferative Activity and Effects on mTORC1 and Autophagy” (ACS Med Chem Lett, 2017)
